What was measured:
RAW264.7 [1] = assay: Cytotoxicity against LPS-stimulated mouse RAW264.7 cells assessed as effect on cell viability at 20 uM after 48 hrs by MTT assay; format: cell-based; settings: raw264.7, 48 h
How it was run: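 Viability by MTT on RAW264.7 cells seeded at 4 × 10^4 per well and held 2 h at 37 °C in humidified 5% CO2. Cells were then treated for 48 h at 37 °C with LPS (200 ng/mL) together with serially diluted test compound.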

RAW264.7 [2] = assay: Antiinflammatory activity in mouse RAW264.7 cells assessed as inhibition of LPS-stimulated nitric oxide production at 20 uM after 48 hrs by Griess assay relative to control; format: functional; settings: RAW264.7, 48 h
How it was run: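 RAW264.7 cells seeded at 4 × 10^4 per well, held 2 h at 37 °C in humidified 5% CO2, then exposed to LPS (200 ng/mL) plus serially diluted test compound for 48 h at 37 °C. Supernatant was mixed 1:1 with Griess reagent, incubated 15 min, and absorbance read at 540 nm as a nitrite measure.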

| Compound | Activity (RAW264.7 [1]) | inhibition at 20 µM (RAW264.7 [2]) [%] |
| --- | --- | --- |
| OC[C@H]1O[C@@H](Oc2c(O)cc(O)cc2[C@H]2[C@H](c3ccc(O)cc3)c3c(O)cc(O)c(O[C@@H]4O[C@H](CO)[C@@H](O)[C@H](O)[C@H]4O)c3C[C@H]2c2ccc(O)cc2)[C@H](O)[C@@H](O)[C@@H]1O | Non-Toxic |  |
| OC[C@H]1O[C@@H](Oc2c(O)cc(O)cc2[C@H]2[C@H](c3ccc(O)cc3)[C@H](c3cc(O)cc(O)c3O[C@@H]3O[C@H](CO)[C@@H](O)[C@H](O)[C@H]3O)[C@H]2c2ccc(O)cc2)[C@H](O)[C@@H](O)[C@@H]1O | Non-Toxic | 22.4 |
| OC[C@H]1O[C@@H](Oc2c(O)cc(O)cc2[C@@H]2[C@@H](c3ccc(O)cc3)[C@H](c3ccc(O)cc3)[C@H]2c2cc(O)cc(O)c2O[C@@H]2O[C@H](CO)[C@@H](O)[C@H](O)[C@H]2O)[C@H](O)[C@@H](O)[C@@H]1O | Non-Toxic | 22 |
| OC[C@H]1O[C@@H](Oc2c(O)cc(O)cc2[C@@H]2[C@@H](c3ccc(O)cc3)c3c(O)cc(O)c(O[C@@H]4O[C@H](CO)[C@@H](O)[C@H](O)[C@H]4O)c3C[C@H]2c2ccc(O)cc2)[C@H](O)[C@@H](O)[C@@H]1O | Non-Toxic |  |
| OC[C@H]1O[C@@H](Oc2c(O)cc(O)cc2[C@@H]2[C@@H](c3ccc(O)cc3)[C@@H](c3ccc(O)cc3)[C@@H]2c2cc(O)cc(O)c2O[C@@H]2O[C@H](CO)[C@@H](O)[C@H](O)[C@H]2O)[C@H](O)[C@@H](O)[C@@H]1O | Non-Toxic | 16.8 |
| OC[C@H]1O[C@@H](Oc2c(O)cc(O)cc2[C@H]2[C@H](c3ccc(O)cc3)[C@@H](c3cc(O)cc(O)c3O[C@@H]3O[C@H](CO)[C@@H](O)[C@H](O)[C@H]3O)[C@@H]2c2ccc(O)cc2)[C@H](O)[C@@H](O)[C@@H]1O | Non-Toxic | 16.7 |
| OC[C@H]1O[C@@H](Oc2c(O)cc(O)cc2[C@H]2[C@@H](c3ccc(O)cc3)c3c(O)cc(O)c(O[C@@H]4O[C@H](CO)[C@@H](O)[C@H](O)[C@H]4O)c3C[C@@H]2c2ccc(O)cc2)[C@H](O)[C@@H](O)[C@@H]1O | Non-Toxic |  |
| C[C@@H]1C[C@H]2[C@@H]3CCC4=CC(=O)C=C[C@]4(C)[C@@]3(F)[C@@H](O)C[C@]2(C)[C@@]1(O)C(=O)CO [DEXAMETHASONE] |  | 60.9 |
